Laboratory results: ChEMBL document CHEMBL1157506, “Synthesis and pharmacological characterization of chiral pyrrolidinylfuran derivatives: the discovery of new functionally selective muscarinic agonists” (J Med Chem, 2008)

Legend:
[1] = Antagonist activity at muscarinic M1/M4 receptor in guinea pig lung assessed as effect on tissue contraction; format: functional, Cavia porcellus
[2] = molecular target: T1, Muscarinic acetylcholine receptor M1 (Homo sapiens, UniProt P11229); assay: Displacement of [3H]NMS from human muscarinic M1 receptor expressed in CHO cells by liquid scintillation counter; format: cell-based
T1 sequence (P11229 whole entry): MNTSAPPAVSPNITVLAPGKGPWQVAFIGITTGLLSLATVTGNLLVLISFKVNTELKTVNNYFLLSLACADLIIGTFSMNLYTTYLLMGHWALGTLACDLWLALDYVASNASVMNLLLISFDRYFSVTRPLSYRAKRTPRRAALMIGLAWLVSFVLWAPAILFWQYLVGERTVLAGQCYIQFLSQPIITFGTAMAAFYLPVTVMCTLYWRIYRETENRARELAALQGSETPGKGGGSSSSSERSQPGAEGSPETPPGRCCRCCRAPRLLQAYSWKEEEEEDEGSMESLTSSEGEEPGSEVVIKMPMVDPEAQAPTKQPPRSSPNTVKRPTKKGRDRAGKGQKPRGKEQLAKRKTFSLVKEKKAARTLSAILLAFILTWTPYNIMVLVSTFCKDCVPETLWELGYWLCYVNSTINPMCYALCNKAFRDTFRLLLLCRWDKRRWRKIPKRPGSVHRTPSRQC

[3] = molecular target: T2, Muscarinic acetylcholine receptor M2 (Homo sapiens, UniProt P08172); assay: Displacement of [3H]NMS from human muscarinic M2 receptor expressed in CHO cells by liquid scintillation counter; format: cell-based
T2 sequence (P08172 whole entry): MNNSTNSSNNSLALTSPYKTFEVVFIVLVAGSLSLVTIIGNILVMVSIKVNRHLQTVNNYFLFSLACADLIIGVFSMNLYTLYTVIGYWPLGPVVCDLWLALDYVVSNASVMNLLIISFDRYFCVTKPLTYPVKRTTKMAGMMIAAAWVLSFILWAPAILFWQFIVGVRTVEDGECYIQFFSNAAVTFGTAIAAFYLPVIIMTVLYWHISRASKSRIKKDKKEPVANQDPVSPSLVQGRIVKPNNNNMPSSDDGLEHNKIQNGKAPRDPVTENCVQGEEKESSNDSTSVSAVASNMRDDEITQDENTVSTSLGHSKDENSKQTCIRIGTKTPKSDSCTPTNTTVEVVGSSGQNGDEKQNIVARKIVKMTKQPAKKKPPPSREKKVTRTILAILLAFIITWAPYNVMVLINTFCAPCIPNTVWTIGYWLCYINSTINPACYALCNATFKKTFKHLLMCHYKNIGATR
In short: (§1)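 Membrane protein was 70 µg/mL for hm2, 50 µg/mL for hm4 and 25 µg/mL for hm5. Incubation was 120 min at room temperature in 25 mM sodium phosphate with 5 mM MgCl2, pH 7.4. GF/C filtration and scintillation counting followed; duplicates.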

[4] = molecular target: Muscarinic acetylcholine receptor M3 (Homo sapiens, UniProt P20309); assay: Displacement of [3H]NMS from human muscarinic M3 receptor expressed in CHO cells by liquid scintillation counter; format: cell-based
[5] = molecular target: T3, Muscarinic acetylcholine receptor M4 (Homo sapiens, UniProt P08173); assay: Displacement of [3H]NMS from human muscarinic M4 receptor expressed in CHO cells by liquid scintillation counter; format: cell-based; in short: as §1
T3 sequence (P08173 whole entry): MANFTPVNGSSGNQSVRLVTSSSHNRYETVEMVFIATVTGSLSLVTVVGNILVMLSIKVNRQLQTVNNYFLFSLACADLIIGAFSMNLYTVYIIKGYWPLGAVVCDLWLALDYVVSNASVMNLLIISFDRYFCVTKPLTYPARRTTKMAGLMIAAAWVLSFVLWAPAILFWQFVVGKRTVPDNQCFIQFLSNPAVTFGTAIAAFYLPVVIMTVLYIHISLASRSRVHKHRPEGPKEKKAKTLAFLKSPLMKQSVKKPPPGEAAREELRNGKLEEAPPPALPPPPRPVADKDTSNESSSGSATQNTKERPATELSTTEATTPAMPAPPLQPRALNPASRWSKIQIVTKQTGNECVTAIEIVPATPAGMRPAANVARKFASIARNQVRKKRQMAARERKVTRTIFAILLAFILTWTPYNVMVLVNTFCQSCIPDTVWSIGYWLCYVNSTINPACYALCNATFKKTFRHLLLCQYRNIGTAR

[6] = molecular target: T4, Muscarinic acetylcholine receptor M5 (Homo sapiens, UniProt P08912); assay: Displacement of [3H]NMS from human muscarinic M5 receptor expressed in CHO cells by liquid scintillation counter; format: cell-based; in short: as §1
T4 sequence (P08912 whole entry): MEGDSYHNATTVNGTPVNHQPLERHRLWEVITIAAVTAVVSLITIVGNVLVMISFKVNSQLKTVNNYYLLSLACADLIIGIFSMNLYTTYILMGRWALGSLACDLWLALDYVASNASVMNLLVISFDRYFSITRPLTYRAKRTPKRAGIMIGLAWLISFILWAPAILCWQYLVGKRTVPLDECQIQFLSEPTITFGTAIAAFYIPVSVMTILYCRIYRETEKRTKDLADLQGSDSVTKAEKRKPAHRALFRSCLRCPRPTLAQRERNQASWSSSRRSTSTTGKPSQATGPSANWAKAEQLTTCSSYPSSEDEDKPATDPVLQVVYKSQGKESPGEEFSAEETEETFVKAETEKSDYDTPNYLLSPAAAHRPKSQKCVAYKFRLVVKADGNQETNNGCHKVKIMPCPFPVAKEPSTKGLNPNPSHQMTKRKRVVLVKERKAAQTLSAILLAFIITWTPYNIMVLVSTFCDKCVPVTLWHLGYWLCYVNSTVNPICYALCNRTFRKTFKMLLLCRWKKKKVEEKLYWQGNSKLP

Oryctolagus cuniculus = species: Oryctolagus cuniculus; assay: Intrinsic activity at muscarinic M1/M4 receptor in New Zealanda white rabbit vas deferens assessed as effect on isometric tissue contraction relative to control; format: tissue-based
In short: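 Vas deferens in solution with 10^-6 M yohimbine and 10^-8 M tripitramine at 30 °C, field-stimulated (0.1 ms, 2 Hz, 10-15 V). Contractions recorded isometrically after 1 h equilibration. A cumulative McN-A-343 reference curve was built, then cumulative curves to the test agonist. Responses are expressed as % of the control curve's maximum. Parallel reference-only tissues served as sensitivity checks.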

Cavia porcellus [7] = species: Cavia porcellus; assay: Intrinsic activity at muscarinic M2 receptor in guinea pig atrium assessed as effect on inotropic activity relative to control; format: tissue-based; settings: Cardiac atrium
In short: (§2)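 Left atria in PSS at 30 °C, paced via platinum electrodes (1 ms, 1 Hz, 5-10 V). Inotropic force recorded isometrically after 2 h equilibration. A cumulative APE reference curve was obtained, then cumulative agonist curves. Responses are expressed as % of the control maximal response.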

[8] = Agonist activity at muscarinic M2 receptor in guinea pig atrium assessed as effect on inotropic activity; format: functional, Cavia porcellus, Cardiac atrium; in short: as §2
Cavia porcellus [9] = species: Cavia porcellus; assay: Intrinsic activity at muscarinic M3 receptor in guinea pig ileum assessed as effect on tissue tension changes relative to control; format: tissue-based
In short: (§3)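 Ileum tension changes recorded isotonically after 30 min equilibration. APE curves were run at 30 min intervals; the first was discarded and the second was taken as control. Cumulative agonist curves followed, with responses expressed as % of the control maximum. Parallel reference-only tissues served as sensitivity checks.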

[10] = Agonist activity at muscarinic M3 receptor in guinea pig ileum assessed as effect on tissue tension changes; format: functional, Cavia porcellus; in short: as §3
Cavia porcellus [11] = species: Cavia porcellus; assay: Intrinsic activity at muscarinic M1/M4 receptor in guinea pig lung assessed as effect on tissue contraction relative to control
[12] = Agonist activity at muscarinic M1/M4 receptor in guinea pig lung assessed as effect on tissue contraction; format: functional, Cavia porcellus
[13] = Antagonist activity at muscarinic M1/M4 receptor in New Zealanda white rabbit vas deferens assessed as effect on isometric tissue contraction; format: functional, Oryctolagus cuniculus
In short: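 Rabbit vas deferens bathed at 30 °C with 10^-6 M yohimbine and 10^-8 M tripitramine to block α2-adrenoceptors and M2 receptors. Electrically stimulated with square-wave pulses (0.1 ms, 2 Hz, 10-15 V) and equilibrated 1 h. Isometric contractions recorded during a cumulative dose-response curve to McN-A-343. Responses are expressed as % of maximal control-curve response, with parallel reference-agonist-only tissues run.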

Chain of Muscarinic acetylcholine receptor M3 (P20309 whole entry): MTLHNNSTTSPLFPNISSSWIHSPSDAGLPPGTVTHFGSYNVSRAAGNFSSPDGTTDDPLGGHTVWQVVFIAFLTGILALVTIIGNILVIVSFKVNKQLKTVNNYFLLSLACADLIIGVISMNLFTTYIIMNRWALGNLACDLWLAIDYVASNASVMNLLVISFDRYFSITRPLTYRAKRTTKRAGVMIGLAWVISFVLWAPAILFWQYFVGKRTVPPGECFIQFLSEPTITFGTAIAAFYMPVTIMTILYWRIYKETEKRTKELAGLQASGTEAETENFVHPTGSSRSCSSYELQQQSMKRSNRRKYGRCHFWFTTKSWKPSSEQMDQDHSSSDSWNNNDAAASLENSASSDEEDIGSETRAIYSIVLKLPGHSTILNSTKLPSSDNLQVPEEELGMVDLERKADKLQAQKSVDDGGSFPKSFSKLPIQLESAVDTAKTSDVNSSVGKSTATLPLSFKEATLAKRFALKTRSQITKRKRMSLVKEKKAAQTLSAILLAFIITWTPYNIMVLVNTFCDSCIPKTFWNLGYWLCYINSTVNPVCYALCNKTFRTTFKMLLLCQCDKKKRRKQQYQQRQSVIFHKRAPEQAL

| SMILES | pKb [1] | Ki [2] [µM] | Ki [3] [µM] | Ki [4] [µM] | Ki [5] [µM] | Ki [6] [µM] | Intrinsic activity (Oryctolagus cuniculus) | Intrinsic activity (Cavia porcellus [7]) | pD2 [8] | Intrinsic activity (Cavia porcellus [9]) | pD2 [10] | pD2 [1] | Intrinsic activity (Cavia porcellus [11]) | pD2 [12] | pKb [13] | A50 (Cavia porcellus [7]) |
| --- | --- | --- | --- | --- | --- | --- | --- | --- | --- | --- | --- | --- | --- | --- | --- | --- |
| CN1CCC[C@@H]1c1ccco1 | <5 | 77.6 | 47.9 | 81.3 | 79.4 | 75.9 | 0.47 | 0.45 | 7.38 | 0.31 | 5.65 | – | – | – | – | – |
| C[N+]1(C)CCCC1c1ccco1.[I-] (racemic) | – | 5.25 | 3.72 | 2.75 | 6.46 | 3.16 | 0.26 | 0.38 | 6.65 | 0.19 | 5.65 | <5 | – | – | – | – |
| Cc1ccc(C2CCC[N+]2(C)C)o1.[I-] (racemic) | <5 | 7.41 | 1.91 | 6.92 | 4.37 | 4.68 | – | 0.33 | 7.55 | 0.28 | 7.25 | – | – | – | – | – |
| C#CCOC(=O)C1=CCCN(C)C1 [ARECAIDINE PROPARGYL ESTER] | – | – | – | – | – | – | 1 | 1 | 8.67 | 1 | 7.64 | – | 1 | 5.56 | – | – |
| Cc1ccc([C@H]2CCC[N+]2(C)C)o1.[I-] | <5 | 13.8 | 2.69 | 7.76 | 13.8 | 9.55 | – | 0.44 | 7.66 | 0.26 | 7.1 | – | – | – | 5.67 | – |
| CN1CCCC1c1ccco1 (racemic) | – | 33.1 | 41.7 | 44.7 | 69.2 | 44.7 | 0.22 | 0.4 | 7.25 | 0.35 | 5.7 | – | 0.25 | 6.87 | – | – |
| Cc1ccc([C@H]2CCCN2)o1 | – | 14.5 | 3.24 | 12 | 29.5 | 15.8 | 1 | – | 6.71 | 1 | 6.16 | – | 0.32 | 5.45 | – | 1 |
| C[N+](C)(C)CC#CCOC(=O)Nc1cccc(Cl)c1 | – | 1.95 | 3.24 | 2.4 | 9.12 | 3.8 | 1 | – | – | – | – | – | – | – | – | – |
| C[N+](C)(C)CCOC(N)=O.[Cl-] [CARBACHOL] | – | – | – | – | – | – | – | 1 | – | 1 | – | – | 1 | – | – | – |
| Cc1ccc(C2CCCN2)o1 (racemic) | 5.51 | 38 | 4.27 | 18.2 | 51.3 | 19.1 | – | 1 | 6.66 | 0.97 | 5.57 | – | – | – | – | – |
| c1coc([C@@H]2CCCN2)c1 | – | 63.1 | 107 | 43.7 | 102 | 47.9 | – | – | – | – | – | – | – | – | – | – |
| c1coc([C@H]2CCCN2)c1 | – | 46.8 | 77.6 | 25.1 | 89.1 | 31.6 | – | – | – | – | – | – | – | – | – | – |
| Cc1ccc([C@@H]2CCCN2)o1 | 5 | 155 | 28.8 | 148 | 209 | 138 | – | 0.6 | 6.1 | 1 | 5 | – | – | – | <5 | – |
| Cc1ccc(C[N+](C)(C)C)o1 | – | 7.94 | 0.955 | 6.17 | 6.31 | 6.92 | – | – | – | – | – | – | – | – | – | – |
| C[N+]1(C)CCC[C@@H]1c1ccco1.[I-] | – | 51.3 | 14.1 | 17.8 | 28.2 | 23.4 | 0.28 | 0.4 | 6.49 | 0.25 | 5.37 | <5 | – | – | – | – |
| C[N+]1(C)CCC[C@H]1c1ccco1.[I-] | <5 | 30.9 | 7.41 | 21.4 | 21.4 | 20.9 | 0.21 | 0.3 | 7.19 | 0.41 | 5.77 | – | – | – | – | – |
| Cc1ccc([C@H]2CCCN2C)o1 | <5 | 44.7 | 19.5 | 28.8 | 58.9 | 31.6 | – | 0.32 | 6.4 | 0.22 | 4.93 | – | – | – | <5 | – |
| c1coc(C2CCCN2)c1 (racemic) | – | 178 | 29.5 | 11.5 | 87.1 | 16.6 | – | – | – | – | – | – | – | – | – | – |
